Laboratory results published in ChEMBL document CHEMBL1138073, “Arylamide derivatives as allosteric inhibitors of the integrin alpha2beta1/type I collagen interaction” (Bioorg Med Chem Lett, 2006).
The source made the active and inactive calls. The calls are words filed in the database; no cut-off is given here.

Columns and labels:
[1] = Inhibition of collagen binding to integrin alpha-2-beta-1 by ELISA; design: species or system Homo sapiens
Method in brief: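 Collagen type I (soluble) immobilized on 96-well plate; recombinant GST-tagged α2 I-domain added with increasing concentrations of inhibitor. Bound I-domain detected with peroxidase-conjugated anti-GST antibody, colorimetric read at 405 nm; IC50 derived from concentration series.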

[2] = Inhibition of collagen binding to integrin alpha-2-beta-1 in intact platelets; design: species or system Homo sapiens
Method in brief: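 Gel-filtered human platelets allowed to adhere to type I collagen immobilized on 96-well plates in presence of inhibitor; inhibition scored by number of bound platelets.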

Platelet = assay: Inhibition of collagen-induced platelet aggregation at 5 uM; assay type: functional, cell-based; settings: Homo sapiens

Row | IC50 [1] | IC50 [2] | SMILES | Activity (Platelet)
1 | > 50 µM | > 100 µM | CC(C)(C)c1cc(NC(=O)c2cccc(C(=O)Nc3cc(C(C)(C)C)cc(NC(=O)[C@H](N)Cc4cccnc4)c3SCCN)c2)c(SCCN)c(NC(=O)[C@H](N)Cc2cccnc2)c1 | 
2 | 6.23 µM | 10.1 µM | NCCSc1c(NC(=O)c2cccc(C(=O)Nc3cccc(NC(=O)[C@@H](N)Cc4ccc5ccccc5c4)c3SCCN)c2)cccc1NC(=O)[C@@H](N)Cc1ccc2ccccc2c1 | 
3 | > 50 µM | > 100 µM | NCCSc1c(N)cccc1NC(=O)c1cccc(C(=O)Nc2cccc(NC(=O)[C@H](N)Cc3cccnc3)c2SCCN)c1 | 
4 | > 50 µM | > 100 µM | CC(C)(C)c1cc(NC(=O)c2cccc(C(=O)Nc3cc(C(C)(C)C)cc(NC(=O)[C@@H](N)CCCN=C(N)N)c3SCCN)c2)c(SCCN)c(NC(=O)[C@@H](N)CCCN=C(N)N)c1 | 
5 | > 50 µM | > 100 µM | CC(C)(C)c1ccc(SCCN)c(NC(=O)c2cc(C(=O)Nc3cc(C(C)(C)C)ccc3SCCN)c(OCCN)cc2OCCN)c1 | 
6 | > 20 µM | 17.3 µM | CC(C)(C)c1cc(NC(=O)c2cccc(C(=O)Nc3cc(C(C)(C)C)cc(NC(=O)[C@H](N)Cc4c[nH]c5ccccc45)c3SCCN)c2)c(SCCN)c(NC(=O)[C@H](N)Cc2c[nH]c3ccccc23)c1 | 
7 | 4.8 µM | 3.4 µM | CC(C)(C)c1cc(NC(=O)c2cccc(C(=O)Nc3cc(C(C)(C)C)cc(NC(=O)[C@@H](N)Cc4ccc5ccccc5c4)c3SCCN)c2)c(SCCN)c(NC(=O)[C@@H](N)Cc2ccc3ccccc3c2)c1 | Active
8 | > 20 µM | 14.4 µM | CC(C)(C)c1cc(NC(=O)c2cccc(C(=O)Nc3cc(C(C)(C)C)cc(NC(=O)[C@H](N)Cc4ccc5ccccc5c4)c3SCCN)c2)c(SCCN)c(NC(=O)[C@H](N)Cc2ccc3ccccc3c2)c1 | 
9 | > 50 µM | > 100 µM | CC(C)(C)c1cc(NC(=O)CN)c(SCCN)c(NC(=O)c2cccc(C(=O)Nc3cc(C(C)(C)C)cc(NC(=O)CN)c3SCCN)c2)c1 | 
10 | 19.7 µM | 16.9 µM | NCCSc1c(NC(=O)c2cccc(C(=O)Nc3cccc(NC(=O)[C@H](N)Cc4ccc5ccccc5c4)c3SCCN)c2)cccc1NC(=O)[C@H](N)Cc1ccc2ccccc2c1 | 
11 | > 50 µM | 64.6 µM | NCCSc1c(N)cccc1NC(=O)c1cccc(C(=O)Nc2cccc(NC(=O)[C@H](N)Cc3ccc4ccccc4c3)c2SCCN)c1 | 
12 | > 50 µM | > 100 µM | C[C@@H](N)C(=O)Nc1cc(C(C)(C)C)cc(NC(=O)c2cccc(C(=O)Nc3cc(C(C)(C)C)cc(NC(=O)[C@@H](C)N)c3SCCN)c2)c1SCCN | 
13 | > 50 µM | 43.2 µM | NCCOc1cc(C(=O)Nc2cccc(NC(=O)[C@H](N)Cc3ccccc3)c2SCCN)cc(C(=O)Nc2cccc(NC(=O)[C@H](N)Cc3ccccc3)c2SCCN)c1 | 
14 | > 50 µM | > 100 µM | CC(C)(C)c1cc(NC(=O)CCCN)c(SCCN)c(NC(=O)c2cccc(C(=O)Nc3cc(C(C)(C)C)cc(NC(=O)CCCN)c3SCCN)c2)c1 | 
15 | > 50 µM | 85.3 µM | NCCSc1c(N)cccc1NC(=O)c1cccc(C(=O)Nc2cccc(NC(=O)[C@@H](N)Cc3ccc4ccccc4c3)c2SCCN)c1 | 
